Results taken from ChEMBL document CHEMBL3120131, “Lipoxygenase inhibitors derived from marine macroalgae” (Bioorg Med Chem Lett, 2014).
pIC50: −log10 of the molar value.

Assays:
[1] = biological target: T1, Seed linoleate 9S-lipoxygenase (Glycine max, UniProt P24095); assay: (§1) Inhibition of soybean lipoxygenase
T1 sequence (P24095 whole entry): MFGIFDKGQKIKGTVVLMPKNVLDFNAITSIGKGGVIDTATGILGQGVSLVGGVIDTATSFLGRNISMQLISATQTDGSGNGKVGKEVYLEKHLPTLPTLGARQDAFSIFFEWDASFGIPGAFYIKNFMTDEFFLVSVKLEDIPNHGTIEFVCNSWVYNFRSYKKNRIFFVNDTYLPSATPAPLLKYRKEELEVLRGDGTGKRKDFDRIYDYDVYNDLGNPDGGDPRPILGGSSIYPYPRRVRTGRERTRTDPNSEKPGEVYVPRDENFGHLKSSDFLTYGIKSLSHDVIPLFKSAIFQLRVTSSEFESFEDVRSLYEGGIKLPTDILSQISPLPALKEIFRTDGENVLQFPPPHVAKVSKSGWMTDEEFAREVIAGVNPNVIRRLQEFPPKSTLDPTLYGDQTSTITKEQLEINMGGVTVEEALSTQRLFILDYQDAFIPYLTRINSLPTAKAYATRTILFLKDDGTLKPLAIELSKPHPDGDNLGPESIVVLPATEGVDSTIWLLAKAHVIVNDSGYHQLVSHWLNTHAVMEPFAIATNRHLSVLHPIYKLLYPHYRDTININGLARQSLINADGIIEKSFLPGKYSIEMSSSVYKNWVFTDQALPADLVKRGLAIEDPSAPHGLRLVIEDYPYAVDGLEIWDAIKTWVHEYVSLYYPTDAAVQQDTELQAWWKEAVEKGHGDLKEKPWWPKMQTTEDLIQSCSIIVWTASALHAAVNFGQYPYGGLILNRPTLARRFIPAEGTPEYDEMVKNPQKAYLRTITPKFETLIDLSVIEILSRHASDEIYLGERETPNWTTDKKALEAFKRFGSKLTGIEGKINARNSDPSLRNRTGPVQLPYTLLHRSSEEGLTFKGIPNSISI
Summary of the method: (§2)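 Soybean LOX (0.4 mg/mL stock in 100 mM borate, pH 9.0) and methanol-dissolved sample were pre-incubated 5 min at 27.5°C in 20 mM 3-dimethylaminobenzoic acid/borate pH 9.0. Argon-flushed substrate was added and the mixture held 5 min at 27.5°C. Stopped with MBTH–hemoglobin in phosphate pH 5.0; after 5 min, 1% SDS was added and A598 compared against control.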

[2] = biological target: T2, Seed linoleate 9S-lipoxygenase (Glycine max) (UniProt P24095); assay: as §1; summary of the method: as §2
T2 sequence (whole entry): T1 sequence (P24095 whole entry)

[3] = biological target: T2, Seed linoleate 9S-lipoxygenase (Glycine max); assay: Inhibition of soybean lipoxygenase at 100 uM; summary of the method: as §2

| pIC50 [1] | inhibition [2] | inhibition [3] [%] | Structure (SMILES) |
| --- | --- | --- | --- |
| 5.30 | Dose-dependent effect | – | C=CCCC/C=C\C/C=C\C/C=C\C/C=C\C/C=C\CC |
| 4.40 | Dose-dependent effect | – | C=CCCC/C=C\C/C=C\C/C=C\C/C=C\CCCCC |
| – | – | 29.4 | C=Cc1c(C)c2cc3nc(c4c5[nH]c(cc6nc(cc1[nH]2)C(C)=C6CC)c(C)c5C(=O)C4)[C@@H](CCC(=O)OC/C=C(\C)CCC[C@H](C)CCC[C@H](C)CCCC(C)C)[C@@H]3C |
| – | – | 37.6 | C=Cc1c(C)c2cc3nc(c4c5[nH]c(cc6nc(cc1[nH]2)C(C)=C6CC)c(C)c5C(=O)[C@@H]4C(=O)OC)[C@@H](CCC(=O)OC/C=C(\C)CCC[C@H](C)CCC[C@H](C)CCCC(C)C)[C@@H]3C |
| 3.40 | – | 12.7 | CC(Cc1ccc(O)c(O)c1)C(C)Cc1ccc(O)c(O)c1 (stereo not given) [NORDIHYDROGUAIARETIC ACID] |
| – | – | 6.5 | C=Cc1c(C)c2cc3nc(c4c5[nH]c(cc6nc(cc1[nH]2)C(C)=C6CC)c(C)c5C(=O)[C@@H]4C(=O)OC)[C@@H](CCC(=O)O)[C@@H]3C |
| – | – | 15 | C=Cc1c(C)c2cc3nc(c4c5[nH]c(cc6nc(cc1[nH]2)C(C)=C6CC)c(C)c5C(=O)C4)[C@@H](CCC(=O)O)[C@@H]3C |
